High-throughput results from PubChem BioAssay.
This is a sample that favours compounds with a hit; in the whole collection about 2.8% have one here.
MT1-MMP txn act – activates MT1-MMP transcription. HT1080 MT1-MMP promoter luciferase reporter, luminescence, overnight; active compounds read high. activation factor at 10 µM. actives 0.16% (n = 86,000);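 active = activation factor of at least 2 for MT1-MMP transcription at 10 µM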
SF1 activator – activates the human nuclear receptor SF-1; Q13285; AID 522; CHO-K1 Gal4-SF-1 LBD luciferase reporter; % increase over DMSO SF-1-specific signal; actives 1.9% (n = 65,000); activation, % at 10 µM;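 active = activation above the mean activation of all tested compounds plus 3 SD, cut at about 50% in these data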
Target sequence (Q13285 whole entry, looked up, the tested form may be a part): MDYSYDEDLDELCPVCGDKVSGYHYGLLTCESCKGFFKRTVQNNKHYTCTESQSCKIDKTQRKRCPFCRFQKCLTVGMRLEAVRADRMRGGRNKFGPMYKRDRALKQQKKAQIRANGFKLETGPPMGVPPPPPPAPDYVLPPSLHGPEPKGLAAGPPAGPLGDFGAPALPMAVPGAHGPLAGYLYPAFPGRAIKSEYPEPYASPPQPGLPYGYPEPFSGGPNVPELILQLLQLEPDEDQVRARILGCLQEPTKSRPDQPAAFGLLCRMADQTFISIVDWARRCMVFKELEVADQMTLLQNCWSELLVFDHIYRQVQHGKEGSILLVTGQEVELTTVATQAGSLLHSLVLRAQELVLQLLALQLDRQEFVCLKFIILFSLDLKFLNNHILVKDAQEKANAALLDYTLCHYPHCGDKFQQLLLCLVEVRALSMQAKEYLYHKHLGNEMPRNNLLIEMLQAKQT
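Assay system – CHO-K1 cells with Gal4–hSF-1 LBD chimera plus Gal4-driven luciferase · Quantity – 4,000 cells per well · Times – compound added 1 h post-seeding, 20 h exposure at 37 °C, 5% CO2 · Measured by – luciferase light emission · Benchmarks – DMSO and mock-transfected background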
HEK293 NFkB inh – inhibitors of the PMA/ionomycin-induced NF-kB reporter in HEK293 cells; HEK-293 NF-kB luciferase reporter, luminescence; actives 0.21% (n = 62,000); inhibition, % at 3 µM;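 active = inhibition above the mean of all tested compounds plus 3 SD, cut at about 40% in these data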;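 note: 0% = stimulated DMSO wells and 100% = 10 µM reference inhibitor 5653914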
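Signal: luciferase luminescence; Material: HEK-293 cells with stable firefly luciferase reporter driven by four HIV NF-kB elements; Probe or stimulus: PMA with ionomycin; Replication: tested once; Times: 1 h compound pretreatment, then 16 h stimulation at 37 °C, 5% CO2; Benchmarks: DMSO and 10 µM reference inhibitor; Evaluation: per-plate % inhibition versus controls.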
Jurkat tox 60K – cytotoxic compounds reducing Jurkat cell viability | inhibition, % at 4 µM | actives 1.2% (n = 56,000) | Jurkat E6.1 viability, ATP luminescence, 48 h;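 active = inhibition above the mean inhibition of all tested compounds plus 3 SD, cut at about 28% in these data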
RORA act – RORA (human) activation | CHO-K1 Gal4-RORA LBD luciferase reporter, luminescence; percent increase over mock-subtracted basal signal | activation, % at 10 µM | actives 1.5% (n = 65,000) | AID 560;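 active = activation above the mean of all tested compounds plus 3 SD, cut at about 49% in these data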;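 note: 0% = DMSO-treated RORA cells and 100% = added signal equal to DMSO minus mock-transfected cells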
* = called active by the depositor; . = no result shown.

SMILES | MT1-MMP txn act | SF1 activator | HEK293 NFkB inh | Jurkat tox 60K | RORA act
O=c1oc2ccccc2cc1NCc1ccccc1O | 1.5 | 7.8 | 15.2 | 41.3* | 5.6
CCOC(=O)Cc1csc(NC(=O)c2cc(OC)cc(OC)c2)n1 | 1.4 | . | . | . | .
CCOC(=O)c1sc(NC(=O)c2noc3c2CCCC3)c(C(=O)OCC)c1C | 1.1 | 17.5 | 11.9 | -6.0 | -3.6
CCc1sc(NC(=O)CN2CCOCC2)nc1-c1ccccc1 | 1 | 3.5 | 10.0 | 0.4 | -10.3
O=C(c1cnn(-c2nc3ccccc3s2)c1)c1ccccc1O | 1.2 | 35.7 | 7.4 | -2.8 | 51.9*
O=C1Nc2ccccc2CCC1Sc1nnc(-c2ccc(Cl)cc2)s1 (centres undefined) | 2.1* | . | . | . | .
CCN(C1CCCCC1)S(=O)(=O)c1ccc(S(=O)(=O)NCc2ccncc2)cc1 | 1 | -52.3 | 34.6 | 68.7* | -69.0
CCOc1ccc(OCC)c(NC(=O)C2CCCN(S(=O)(=O)c3c(C)noc3C)C2)c1 (centres undefined) | 1.2 | 8.2 | 13.4 | -5.7 | -8.2
Cc1ccccc1Cn1ccc(NC(=O)c2nc3ncccn3n2)n1 | 1.4 | -7.6 | 11.1 | 6.4 | -2.8
CCCCOC(=O)CSc1nnc(-c2ccc(Cl)cc2Cl)o1 | 1.1 | -26.7 | 10.8 | -1.1 | -2.5
CC(=O)n1c2ccccc2c2c(C#N)c(N3CCCCC3)sc21 | 1.1 | 50.9* | -1.9 | -3.8 | -1.2
COc1ccc(NC(=O)c2cc(-c3ccccc3OC)on2)cc1 | 1.1 | 12.5 | 18.4 | 92.3* | 48.9*
Cc1ccoc1C(=O)NCCCNC(=O)c1occc1C | 1 | 3.5 | 9.3 | -4.4 | -3.9
COc1cccc(NC(=O)C2CCCN(S(=O)(=O)c3cccc4cccnc34)C2)c1 (centres undefined) | 1 | -4.3 | 9.3 | -1.4 | 5.4
CCOc1ccc(C2CC(=O)NC3=C2C(=O)CCC3)cc1 (centres undefined) | 1.1 | 3.2 | 7.9 | 2.5 | 5.9
NC(=O)c1c(NC(=O)c2cccs2)sc2c1CCCCCC2 | 1.5 | 45.4 | -33.6 | -2.9 | 55.8*
COC(=O)c1ccc(-c2nc3ccc(C)cc3o2)cc1 | 0.6 | 45.6 | -27.5 | 9.6 | 68.2*
Cc1ccc(N=Cc2nc(-c3ccco3)oc2O)cc1 | 1.5 | 104.0* | -15.0 | -4.1 | 46.8
Cc1c(C(=O)NCc2ccccn2)oc2ccccc12 | 1.8 | 17.0 | -0.7 | -2.0 | 4.5
COc1ccc(-n2nnnc2SCc2nc3ccccc3s2)cc1 | 1.6 | . | . | . | .
Nc1cc(N)nc(SCc2ccccc2)n1 | 1.2 | 54.4* | -4.1 | 10.2 | 20.7
CCN1CCN(Cc2ccc(NC(=O)Nc3ccccc3OC)cc2)CC1 | 1.3 | 29.1 | 3.3 | 0.0 | 48.8*
Cc1nn(Cc2c(Cl)cccc2Cl)c(C)c1NC(=O)c1cc(C(C)C)on1 | 1.3 | 18.8 | 44.4* | 44.9* | 15.7
CC1Cc2cc(-c3csc(NC(=O)Cc4cccs4)n3)ccc2N1S(C)(=O)=O (centres undefined) | 1 | 11.3 | 39.2 | 73.7* | 16.4
CCN(CCCNC(=O)CN(C)S(=O)(=O)c1cccc2nsnc12)c1cccc(C)c1 | 1.1 | -22.2 | 11.0 | 2.7 | -7.2
SMILES | MT1-MMP txn act | SF1 activator | HEK293 NFkB inh | Jurkat tox 60K | RORA act
COc1ccc(-c2ccc(-c3noc(-c4ccccc4C)n3)c(OC)n2)cc1 | 0.9 | -5.1 | 15.1 | 3.7 | 17.9
c1ccc(C2Nc3ccccc3-c3nc4ccccc4n32)cc1 (centres undefined) | 1.3 | . | . | . | .
CC(C)(C)n1ncc2c(=O)n(CC(=O)NCc3ccccc3)cnc21 | 0.8 | 78.4* | -21.2 | 32.5 | 55.8*
Cn1nnnc1SCc1ccc(C(=O)Nc2nccs2)cc1 | 1.7 | 56.8* | 4.8 | -5.8 | 44.4
CCC(CO)Nc1ncnc2c1cnn2-c1ccc(OC)cc1 (centres undefined) | 1 | 100.9* | -35.6 | -2.7 | 61.0*
Cn1nc(CC(=O)Nc2ccc(N3CCN(C(=O)OC(C)(C)C)CC3)cc2)c2ccccc2c1=O | 0.9 | -63.1 | 44.9* | 99.0* | -85.9
c1ccc(N2CCN(Cc3ccsc3)CC2)nc1 | 1.1 | -2.1 | 13.1 | 0.1 | 13.5
O=C(CSc1nc2ccccc2[nH]1)N1CCN(c2ccccc2)CC1 | 1.1 | 11.3 | 5.6 | -1.7 | -0.8
CC1Cc2ccccc2N1C(=O)CSc1nnc2n1C(C)(C)Cc1ccccc1-2 (centres undefined) | 1.1 | -22.5 | -2.2 | -0.3 | 14.0
CN1CCN(S(=O)(=O)c2ccc(Br)s2)CC1 | 1.3 | -24.0 | -0.5 | 2.3 | 62.7*
C/C(N)=C(/C#N)C(=O)CSc1nc2ccc(C)cc2[nH]1 | 1.2 | 76.9* | -59.8 | -2.7 | 26.3
